According to ChEMBL document CHEMBL5380801, “Development of Substituted Phenyl Dihydrouracil as the Novel Achiral Cereblon Ligands for Targeted Protein Degradation” (J Med Chem, 2023):
Calls of active or inactive are those of the source. No cut-off for these calls is given here.

How the values were obtained:
[1] = target: Protein cereblon/DNA damage-binding protein 1 (Homo sapiens, UniProt Q96SW2); assay: Binding affinity to recombinant human CRBN/DDB1 assessed as dissociation constant incubated for 20 mins by fluorescence polarization assay; format: protein assay
Sequence of Protein cereblon/DNA damage-binding protein 1 (Q96SW2 whole entry): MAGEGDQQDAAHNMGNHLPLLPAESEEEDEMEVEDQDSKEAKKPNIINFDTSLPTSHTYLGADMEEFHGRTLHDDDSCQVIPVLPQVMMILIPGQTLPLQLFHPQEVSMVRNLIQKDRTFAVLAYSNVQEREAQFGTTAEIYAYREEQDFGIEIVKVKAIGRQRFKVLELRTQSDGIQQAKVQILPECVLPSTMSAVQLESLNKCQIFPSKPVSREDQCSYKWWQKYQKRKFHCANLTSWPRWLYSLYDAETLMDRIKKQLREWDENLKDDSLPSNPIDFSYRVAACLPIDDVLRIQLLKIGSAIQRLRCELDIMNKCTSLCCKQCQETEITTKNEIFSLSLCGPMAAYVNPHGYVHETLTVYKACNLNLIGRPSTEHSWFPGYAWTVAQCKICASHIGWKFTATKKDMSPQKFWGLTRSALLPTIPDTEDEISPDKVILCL
Sequence of Protein cereblon/DNA damage-binding protein 1 (Q16531 whole entry, further chain): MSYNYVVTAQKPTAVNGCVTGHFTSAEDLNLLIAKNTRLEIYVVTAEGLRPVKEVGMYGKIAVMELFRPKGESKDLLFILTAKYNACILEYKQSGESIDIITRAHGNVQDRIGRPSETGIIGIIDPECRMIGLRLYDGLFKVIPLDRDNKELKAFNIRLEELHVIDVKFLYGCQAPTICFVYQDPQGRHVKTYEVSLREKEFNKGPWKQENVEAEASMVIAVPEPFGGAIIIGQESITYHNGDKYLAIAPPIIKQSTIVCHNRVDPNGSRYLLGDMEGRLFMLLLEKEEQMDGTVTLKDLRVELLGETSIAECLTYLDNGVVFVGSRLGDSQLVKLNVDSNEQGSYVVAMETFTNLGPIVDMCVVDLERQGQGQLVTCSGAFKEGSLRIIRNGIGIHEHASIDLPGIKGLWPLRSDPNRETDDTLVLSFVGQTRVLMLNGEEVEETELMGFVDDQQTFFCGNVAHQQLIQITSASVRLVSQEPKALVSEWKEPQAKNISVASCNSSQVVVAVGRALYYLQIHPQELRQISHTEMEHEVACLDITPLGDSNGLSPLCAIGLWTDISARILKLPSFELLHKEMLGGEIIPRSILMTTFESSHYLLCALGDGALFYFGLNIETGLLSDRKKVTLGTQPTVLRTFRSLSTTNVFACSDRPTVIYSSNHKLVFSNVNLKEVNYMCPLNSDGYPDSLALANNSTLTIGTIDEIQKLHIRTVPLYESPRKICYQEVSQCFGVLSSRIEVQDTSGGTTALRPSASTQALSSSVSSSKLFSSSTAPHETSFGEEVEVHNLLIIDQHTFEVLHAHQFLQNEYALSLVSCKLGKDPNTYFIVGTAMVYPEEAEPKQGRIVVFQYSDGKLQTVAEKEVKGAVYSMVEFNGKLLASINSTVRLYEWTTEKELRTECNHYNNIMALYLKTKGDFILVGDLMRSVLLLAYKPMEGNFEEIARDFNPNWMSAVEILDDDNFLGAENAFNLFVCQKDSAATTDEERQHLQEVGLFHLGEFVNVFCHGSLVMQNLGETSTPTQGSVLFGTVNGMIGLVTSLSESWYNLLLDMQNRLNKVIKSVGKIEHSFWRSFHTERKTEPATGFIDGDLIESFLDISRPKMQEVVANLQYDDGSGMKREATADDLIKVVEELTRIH

[2] = target: Protein cereblon/Bromodomain-containing protein 4 (Homo sapiens) (UniProt O60885+Q96SW2); assay: Protac activity at CRBN/BRD4 in human MV4-11 cells assessed as degradation of BRD4 at 0.01 to 1 uM incubated for 24 hrs; format: cell-based; conditions: dose 0.01-1 µM
Sequence of Protein cereblon/Bromodomain-containing protein 4 (Homo sapiens) (Q96SW2 whole entry, looked up, other chains not shown): as the sequence (Q96SW2 whole entry) above

[3] = target: Protein cereblon/Zinc finger protein Aiolos (Homo sapiens) (UniProt Q96SW2+Q9UKT9); assay: Protac activity at CRBN/IKZF3 in human MV4-11 cells assessed as induction of IKZF3 degradation at 1 to 10 uM measured after 24 hrs by Western blot analysis; format: cell-based; conditions: dose 1-10 µM
Sequence of Protein cereblon/Zinc finger protein Aiolos (Homo sapiens) (Q96SW2 whole entry, looked up): as the sequence (Q96SW2 whole entry) above
Sequence of Protein cereblon/Zinc finger protein Aiolos (Homo sapiens) (Q9UKT9 whole entry, looked up): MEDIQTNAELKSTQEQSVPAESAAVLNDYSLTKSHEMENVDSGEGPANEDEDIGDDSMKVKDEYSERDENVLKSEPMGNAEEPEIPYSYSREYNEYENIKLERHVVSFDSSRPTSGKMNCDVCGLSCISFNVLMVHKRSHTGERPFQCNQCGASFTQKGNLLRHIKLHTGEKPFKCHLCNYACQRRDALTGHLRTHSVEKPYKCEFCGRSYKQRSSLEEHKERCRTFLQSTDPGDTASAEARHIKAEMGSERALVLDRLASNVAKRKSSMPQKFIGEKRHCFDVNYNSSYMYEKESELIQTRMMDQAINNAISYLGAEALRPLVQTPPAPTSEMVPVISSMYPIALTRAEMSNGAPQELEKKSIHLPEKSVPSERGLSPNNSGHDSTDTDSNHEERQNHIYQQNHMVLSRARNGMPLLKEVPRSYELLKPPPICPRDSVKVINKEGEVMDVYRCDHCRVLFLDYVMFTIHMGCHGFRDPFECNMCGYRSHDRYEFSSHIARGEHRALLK

[4] = Stability in human plasma assessed as parent compound remaining measured after 4 hrs in presence of NADPH by LC-MS/MS analysis; format: ADME, cell-free; conditions: read-out: Stability
In short: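 Human plasma incubation; percent parent remaining reported after 4.0 h.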

[5] = Stability of the compound in HCl solution at pH 1.0 assessed as parent compound remaining at 100 uM measured after 24 hrs by HPLC analysis; format: physicochemical; conditions: read-out: Stability
In short: (§1)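 Incubated in buffer at the stated pH at 37 °C; percent parent remaining after 24 h. Ring-opening hydrolysis of the glutarimide or dihydrouracil monitored.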

[6] = Stability of the compound in bicine buffer at pH 8.8 assessed as parent compound remaining at 100 uM measured after 24 hrs by HPLC analysis; format: physicochemical; conditions: read-out: Stability; in short: as §1
[7] = target: Protein cereblon/Eukaryotic peptide chain release factor GTP-binding subunit ERF3A (Homo sapiens) (UniProt Q96SW2+P15170); assay: Protac activity at CRBN/GSPT1 in human MV4-11 cells assessed as induction of GSPT1 degradation at 1 to 10 uM measured after 24 hrs by Western blot analysis; format: cell-based; conditions: dose 1-10 µM
Sequence of Protein cereblon/Eukaryotic peptide chain release factor GTP-binding subunit ERF3A (Homo sapiens) (P15170 whole entry, looked up): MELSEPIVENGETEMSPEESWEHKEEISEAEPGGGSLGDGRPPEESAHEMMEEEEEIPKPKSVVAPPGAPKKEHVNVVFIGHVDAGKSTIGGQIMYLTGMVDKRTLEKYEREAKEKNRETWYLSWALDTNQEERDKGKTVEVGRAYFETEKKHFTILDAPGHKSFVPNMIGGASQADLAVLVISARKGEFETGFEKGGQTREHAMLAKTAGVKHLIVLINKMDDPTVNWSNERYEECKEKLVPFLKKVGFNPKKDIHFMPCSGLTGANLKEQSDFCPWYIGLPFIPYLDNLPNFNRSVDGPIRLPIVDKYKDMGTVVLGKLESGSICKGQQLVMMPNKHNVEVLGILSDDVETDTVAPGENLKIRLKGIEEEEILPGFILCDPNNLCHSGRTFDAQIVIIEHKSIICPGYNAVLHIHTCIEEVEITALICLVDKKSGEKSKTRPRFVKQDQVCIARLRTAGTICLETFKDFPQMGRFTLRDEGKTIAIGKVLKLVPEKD
Sequence of Protein cereblon/Eukaryotic peptide chain release factor GTP-binding subunit ERF3A (Homo sapiens) (Q96SW2 whole entry, looked up): as the sequence (Q96SW2 whole entry) above

[8] = Stability in human liver microsomes assessed as parent compound remaining measured after 0.5 hrs in presence of NADPH by LC-MS/MS analysis; format: ADME, Microsome; conditions: read-out: Stability
In short: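 Human liver microsome incubation; percent parent remaining reported after 0.5 h.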

[9] = target: Cereblon/Ikaros (Homo sapiens) (UniProt Q96SW2+Q13422); assay: Protac activity at CRBN/IKZF1 in human MV4-11 cells assessed as induction of IKZF1 degradation at 1 to 10 uM measured after 24 hrs by Western blot analysis; format: cell-based; conditions: dose 1-10 µM
[10] = Stability of the compound in potassium phosphate buffer at pH 7.4 assessed as parent compound remaining at 100 uM measured after 24 hrs by HPLC analysis; format: physicochemical; conditions: read-out: Stability; in short: as §1
[11] = test system: MV4-11; assay: Antiproliferative activity at human MV4-11 cells assessed as reduction in cell viability at upto 100 uM measured after 72 hrs by Alamar blue dye based analysis; format: functional
In short: (§2)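 MV4;11 cells (RPMI1640, 10% FBS, 1% Pen/Strep, 37 °C, 5% CO2, used within 20 passages) seeded at 5000–10000 cells/well, then given DMSO or compound at the indicated doses for 72 h. AlamarBlue then added; fluorescence read at ex 530–560 nm, em 590 nm. Signal normalized to DMSO-treated cells; IC50 calculated.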

[12] = test system: MV4-11; assay: Induction of apoptosis in human MV4-11 cells assessed as late apoptotic cells at 0.01 uM measured after 48 hrs by Annexin V-FITC staining based flow cytometry (reference value: 0.42%); format: functional
[13] = test system: MV4-11; assay: Induction of apoptosis in human MV4-11 cells assessed as viable cells at 10 uM measured after 48 hrs by Annexin V-FITC staining based flow cytometry (reference value: 98.7%); format: functional; conditions: read-out: Activity
[14] = test system: MV4-11; assay: Induction of apoptosis in human MV4-11 cells assessed as necrotic cells at 10 uM measured after 48 hrs by Annexin V-FITC staining based flow cytometry (reference value: 0.86%); format: functional
[15] = test system: MV4-11; assay: Induction of apoptosis in human MV4-11 cells assessed as caspase 3 cleavage at 0.01 to 10 nM; format: functional, cell-based; conditions: MV4-11, dose upper 10.0 µM, in the assay text read “0.01 to 10 uM” for “0.01 to 10 nM”
In short: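 MV4;11 cells treated with the indicated concentrations for 24 h, or for the indicated times. […] Blocked in 5% BSA/TBST; anti-caspase 3 and anti-β-actin overnight in the cold, HRP secondary 1 h at room temperature; ECL detection of full-length and cleaved caspase 3.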

[16] = test system: MV4-11; assay: Induction of apoptosis in human MV4-11 cells assessed as early apoptotic cells at 0.1 uM measured after 48 hrs by Annexin V-FITC staining based flow cytometry (reference value: 0%); format: functional
[17] = test system: MV4-11; assay: Induction of cell cycle arrest in human MV4-11 cells assessed as decrease in accumulation of cells at S phase at 0.01 to 10 uM incubated for 48 hrs by PI staining based flow cytometry analysis; format: functional; conditions: dose 0.01-10 µM
In short: (§3)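 Cell-cycle distribution determined by flow cytometry (Attune) in MV4;11 cells seeded in 6-well plates and treated with the indicated concentrations for 48 h.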

[18] = test system: MV4-11; assay: Induction of apoptosis in human MV4-11 cells assessed as late apoptotic cells at 0.1 uM measured after 48 hrs by Annexin V-FITC staining based flow cytometry (reference value: 0.42%); format: functional
[19] = test system: MV4-11; assay: Induction of apoptosis in human MV4-11 cells assessed as necrotic cells at 1 uM measured after 48 hrs by Annexin V-FITC staining based flow cytometry (reference value: 0.86%); format: functional
[20] = test system: MV4-11; assay: Induction of apoptosis in human MV4-11 cells assessed as early apoptotic cells at 0.01 uM measured after 48 hrs by Annexin V-FITC staining based flow cytometry (reference value: 0%); format: functional
[21] = test system: MV4-11; assay: Induction of apoptosis in human MV4-11 cells assessed as viable cells at 0.01 uM measured after 48 hrs by Annexin V-FITC staining based flow cytometry (reference value: 98.7%); format: functional; conditions: read-out: Activity
[22] = test system: MV4-11; assay: Antiproliferative activity at human MV4-11 cells assessed as reduction in cell viability measured after 72 hrs by Alamar blue dye based analysis; format: functional; conditions: MV4-11, 72 h; in short: as §2
[23] = test system: MV4-11; assay: Induction of apoptosis in human MV4-11 cells assessed as viable cells at 1 uM measured after 48 hrs by Annexin V-FITC staining based flow cytometry (reference value: 98.7%); format: functional; conditions: read-out: Activity
[24] = test system: MV4-11; assay: Induction of apoptosis in human MV4-11 cells assessed as early apoptotic cells at 10 uM measured after 48 hrs by Annexin V-FITC staining based flow cytometry (reference value: 0%); format: functional
[25] = test system: MV4-11; assay: Induction of apoptosis in human MV4-11 cells assessed as necrotic cells at 0.1 uM measured after 48 hrs by Annexin V-FITC staining based flow cytometry (reference value: 0.86%); format: functional
[26] = test system: MV4-11; assay: Induction of cell cycle arrest in human MV4-11 cells assessed as accumulation of cells at G1 phase at 0.01 to 10 uM incubated for 48 hrs by PI staining based flow cytometry analysis; format: functional; conditions: dose 0.01-10 µM; in short: as §3
[27] = test system: MV4-11; assay: Induction of apoptosis in human MV4-11 cells assessed as early apoptotic cells at 1 uM measured after 48 hrs by Annexin V-FITC staining based flow cytometry (reference value: 0%); format: functional
[28] = test system: MV4-11; assay: Induction of apoptosis in human MV4-11 cells assessed as late apoptotic cells at 10 uM measured after 48 hrs by Annexin V-FITC staining based flow cytometry (reference value: 0.42%); format: functional
[29] = test system: MV4-11; assay: Induction of apoptosis in human MV4-11 cells assessed as viable cells at 0.1 uM measured after 48 hrs by Annexin V-FITC staining based flow cytometry (reference value: 98.7%); format: functional; conditions: read-out: Activity
[30] = test system: MV4-11; assay: Induction of apoptosis in human MV4-11 cells assessed as late apoptotic cells at 1 uM measured after 48 hrs by Annexin V-FITC staining based flow cytometry (reference value: 0.42%); format: functional
[31] = test system: MV4-11; assay: Induction of apoptosis in human MV4-11 cells assessed as necrotic cells at 0.01 uM measured after 48 hrs by Annexin V-FITC staining based flow cytometry (reference value: 0.86%); format: functional
[32] = Stability of the compound in bicine buffer at pH 8.8 assessed as parent compound remaining at 100 uM measured after 2 hrs by HPLC analysis; format: physicochemical; conditions: read-out: Stability
In short: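 Incubated in pH 8.8 buffer; percent parent remaining reported after 2 h.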

CC(C)(C)OC(=O)NCC#Cc1cccc(N2CCC(=O)NC2=O)c1
Kd [1]: 530 nM

Cc1c(OCC(=O)OC(C)(C)C)cccc1N1CCC(=O)NC1=O
Kd [1]: 1200 nM

Cc1sc2c(c1C)C(c1ccc(Cl)cc1)=N[C@@H](CC(=O)NC1CCN(C(=O)COc3cccc(N4CCC(=O)N(C)C4=O)c3C)CC1)c1nnc(C)n1-2
Activity [2]: inactive

CCNC(=O)COc1cccc(N2CCC(=O)NC2=O)c1C
Activity [3]: inactive
remaining at 4 h [4]: 88%
Kd [1]: 2140 nM
remaining at 24 h, 100 µM [5]: > 99%
remaining at 24 h, 100 µM [6]: 95%
Activity [7]: inactive
remaining at 0.5 h [8]: 100%
Activity [9]: inactive
remaining at 24 h, 100 µM [10]: > 99%

Cc1ccccc1N1CCC(=O)NC1=O
Kd [1]: 1240 nM

Cc1c(OCC(=O)N2CCCCC2)cccc1N1CCC(=O)NC1=O
Activity [3]: inactive
remaining at 4 h [4]: 81%
Kd [1]: 1100 nM
remaining at 24 h, 100 µM [5]: > 99%
remaining at 24 h, 100 µM [6]: 95%
Activity [7]: inactive
remaining at 0.5 h [8]: 85%
Activity [9]: inactive
remaining at 24 h, 100 µM [10]: > 99%
Activity [11]: inactive

Cc1sc2c(c1C)C(c1ccc(Cl)cc1)=N[C@@H](CC(=O)NC1CCN(C(=O)COc3cccc(N4CCC(=O)NC4=O)c3C)CC1)c1nnc(C)n1-2
Activity [12]: 13.4%
viability at 10 µM [13]: 3.88%
Activity [14]: 16.9%
Activity [15]: Active
Activity [16]: 1.13%
Activity [17]: Active
Activity [18]: 42.3%
Activity [19]: 48.7%
Activity [20]: 0.32%
viability at 0.01 µM [21]: 77.2%
IC50 [22]: 1.1 nM
viability at 1 µM [23]: 7.3%
Activity [24]: 5.77%
Activity [25]: 39.4%
Activity [26]: Active
Activity [27]: 0.49%
Activity [28]: 88.7%
viability at 0.1 µM [29]: 17.1%
Activity [30]: 43.6%
Activity [31]: 9.13%

Cc1c(C#CCNC(=O)OC(C)(C)C)cccc1N1CCC(=O)NC1=O
Activity [3]: inactive
remaining at 4 h [4]: 97%
remaining at 24 h, 100 µM [5]: > 99%
remaining at 24 h, 100 µM [6]: 93%
Activity [7]: inactive
remaining at 0.5 h [8]: 87%
Activity [9]: inactive
remaining at 24 h, 100 µM [10]: > 99%

Nc1cccc2c1CN(C1CCC(=O)NC1=O)C2=O (stereo not given) [LENALIDOMIDE]
remaining at 2 h, 100 µM [32]: 20%
remaining at 4 h [4]: 62%
remaining at 24 h, 100 µM [5]: > 99%
remaining at 0.5 h [8]: 89%
remaining at 24 h, 100 µM [10]: 39%

CC(=O)NCCC#Cc1cccc(N2CCC(=O)NC2=O)c1C
Activity [3]: inactive
remaining at 4 h [4]: 102%
Kd [1]: 630 nM
remaining at 24 h, 100 µM [5]: > 99%
remaining at 24 h, 100 µM [6]: 90%
Activity [7]: inactive
remaining at 0.5 h [8]: 90%
Activity [9]: inactive
remaining at 24 h, 100 µM [10]: > 99%
